Blank lines part the entries; values can stand above or below the compound they belong to. Activity calls are given as the source filed them. The calls are words filed in the database; no cut-off is given here.
Tests used:
[1] = Plasma concentration in Harlan Sprague-Dawley rat at 10 mg/kg, po measured after 3 hrs; format: ADME, organism-based
[2] = Fraction unbound in human plasma measured after 24 hrs by LC-MS/MS analysis; format: ADME, cell-free
[3] = Oral bioavailability in Sprague-Dawley rat incubated for 24 hrs by LC-MS/MS analysis; format: ADME, organism-based; conditions: in vivo
Homo sapiens [4] = test: Antialzheimer activity in human assessed as reduction in amyloid beta (1 to 42) AUC at 1.3 mg/kg qd relative to control; parameters: scale not given: the % may be the effect or the level left
[5] = molecular target: T1, Solute carrier organic anion transporter family member 1B1 (Homo sapiens, UniProt Q9Y6L6); test: Inhibition of OATP1B1 (unknown origin); format: ADME
T1 sequence (Q9Y6L6 whole entry): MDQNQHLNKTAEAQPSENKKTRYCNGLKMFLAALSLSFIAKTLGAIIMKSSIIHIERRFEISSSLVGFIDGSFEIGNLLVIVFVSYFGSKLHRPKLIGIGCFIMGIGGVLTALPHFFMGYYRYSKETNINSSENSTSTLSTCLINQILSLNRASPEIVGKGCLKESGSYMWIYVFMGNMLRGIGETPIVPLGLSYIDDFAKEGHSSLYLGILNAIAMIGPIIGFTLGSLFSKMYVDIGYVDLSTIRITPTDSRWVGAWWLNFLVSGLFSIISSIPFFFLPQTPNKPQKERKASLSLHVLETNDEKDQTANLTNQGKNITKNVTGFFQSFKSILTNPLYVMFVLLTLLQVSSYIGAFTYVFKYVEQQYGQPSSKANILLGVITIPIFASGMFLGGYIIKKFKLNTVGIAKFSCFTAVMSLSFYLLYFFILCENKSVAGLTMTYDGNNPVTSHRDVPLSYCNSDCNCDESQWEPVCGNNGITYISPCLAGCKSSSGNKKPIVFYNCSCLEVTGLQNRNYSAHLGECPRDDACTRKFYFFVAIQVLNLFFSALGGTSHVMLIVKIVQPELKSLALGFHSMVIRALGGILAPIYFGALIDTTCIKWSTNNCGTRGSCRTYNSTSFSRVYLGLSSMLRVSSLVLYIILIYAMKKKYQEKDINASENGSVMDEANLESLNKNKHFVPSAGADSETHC

[6] = molecular target: Voltage-gated inwardly rectifying potassium channel KCNH2 (Homo sapiens, UniProt Q12809); test: Inhibition of human ERG by patch clamp method
[7] = AUC (0 to 24 hrs) in Harlan Sprague-Dawley rat incubated for 24 hrs by LC-MS/MS analysis; format: ADME; parameters: time 24 hrs; conditions: in vivo
[8] = Octanol/water partition coefficient, logD of the compound at pH 6.5 by shake flask method; format: physicochemical
How it was run: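 Octanol/water partitioning by shake flask at pH 6.5.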

[9] = Inhibition of amyloid beta (1 to 42) secretion in human H4 cells overexpressing APP incubated for overnight by HTRF analysis; format: functional, cell-based
[10] = Stability in human liver microsomes assessed as remaining compound measured after 10 mins by LC-MS/MS analysis; format: ADME, Microsome; conditions: read-out: Stabilty
How it was run: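 High-throughput microsomal stability: 3 μM substrate, 1 mg/mL microsomal protein, 100 mM sodium phosphate pH 7.4, 37 °C; quenched at 10 min, LC–MS/MS, percent parent remaining reported.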

[11] = Cardiotoxicity in rabbit assessed as NOAEL by telemetric analysis; format: toxicity, Oryctolagus cuniculus
[12] = Toxicity in rat assessed as increase in unconjugated bilirubin in plasma at 10 to 100 mg/kg, po administered for 4 days; format: organism-based; conditions: in vivo, 96 h, dose 10-100 mg/kg, time 4 day
How it was run: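 Rats dosed orally at 10, 30 and 100 mg/kg for 4 days; plasma inspected and unconjugated bilirubin assessed.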

[13] = Oral bioavailability in Beagle dog incubated for 24 hrs by LC-MS/MS analysis; format: ADME, organism-based, Canis lupus familiaris; conditions: in vivo
[14] = Reduction in amyloid beta (1 to 42) secretion in brain in Harlan Sprague-Dawley rat at 10 mg/kg, po measured after 3 hrs relative to control; format: functional
How it was run: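 Sprague–Dawley rats dosed 10 mg/kg po; brain Aβ1-42 measured 3 h postdose; n = 5.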

[15] = Oral bioavailability in cynomolgus monkey incubated for 24 hrs by LC-MS/MS analysis; format: ADME, organism-based, Macaca fascicularis; conditions: in vivo
[16] = Reduction in amyloid beta (1 to 42) secretion in brain in triple transgenic LaFerla mouse at 30 mg/kg, po measured after 3 hrs relative to control; format: functional
How it was run: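 Triple transgenic LaFerla mice (APP Swedish, MAPT P301L, PSEN1 M146V) given 30 mg/kg po; brain Aβ1-42 measured 3 h postdose; n = 3.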

[17] = Plasma concentration in triple transgenic LaFerla mouse at 30 mg/kg, po measured after 3 hrs; format: ADME, organism-based
Homo sapiens [18] = test: Antialzheimer activity in human assessed as reduction in amyloid beta (1 to 42) AUC at 1.3 mg/kg qd relative to control; parameters: scale not given: the % may be the effect or the level left; remark: listed apart in the source
[19] = molecular target: T2, UDP-glucuronosyltransferase 1A1 (Homo sapiens, UniProt P22309); test: Inhibition of human UGT1A1; format: ADME
T2 sequence (P22309 whole entry): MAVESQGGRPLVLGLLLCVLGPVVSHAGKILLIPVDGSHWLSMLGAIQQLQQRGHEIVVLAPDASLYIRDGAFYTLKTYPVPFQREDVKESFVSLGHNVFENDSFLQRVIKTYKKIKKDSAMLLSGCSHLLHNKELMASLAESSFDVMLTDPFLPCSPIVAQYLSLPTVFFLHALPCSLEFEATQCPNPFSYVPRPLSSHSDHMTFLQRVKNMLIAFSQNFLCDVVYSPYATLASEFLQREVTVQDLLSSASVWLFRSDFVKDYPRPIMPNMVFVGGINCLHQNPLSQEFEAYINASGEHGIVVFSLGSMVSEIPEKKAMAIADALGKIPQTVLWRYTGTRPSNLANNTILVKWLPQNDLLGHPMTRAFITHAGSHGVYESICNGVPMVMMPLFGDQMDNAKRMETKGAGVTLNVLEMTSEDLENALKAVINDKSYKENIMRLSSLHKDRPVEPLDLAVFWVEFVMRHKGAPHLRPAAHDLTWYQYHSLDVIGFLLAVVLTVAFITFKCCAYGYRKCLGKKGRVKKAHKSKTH

Rattus norvegicus = species on record: Rattus norvegicus; test: Antialzheimer activity in Harlan Sprague-Dawley rat brain assessed as reduction in amyloid beta (1 to 42) AUC relative to control; format: functional; parameters: scale not given: the % may be the effect or the level left
[20] = Toxicity in rat assessed as hepatocellular necrosis at 10 to 100 mg/kg, po administered for 4 days by histological assay; format: organism-based; conditions: in vivo, 96 h, dose 10-100 mg/kg, time 4 day
[21] = Suppression of total amyloid beta secretion in human H4 cells overexpressing APP incubated for overnight by Western blot analysis; format: ADME, cell-based
H4 [22] = test: Induction of amyloid beta (1 to 37) secretion in human H4 cells overexpressing APP incubated for overnight by Western blot analysis; format: functional, cell-based
H4 [23] = test: Induction of amyloid beta (1 to 38) secretion in human H4 cells overexpressing APP incubated for overnight by Western blot analysis; format: functional, cell-based
[24] = Ratio of drug level in brain to plasma in triple transgenic LaFerla mouse at 30 mg/kg, po measured after 3 hrs; format: ADME, organism-based

Sequence of Voltage-gated inwardly rectifying potassium channel KCNH2 (Q12809 whole entry): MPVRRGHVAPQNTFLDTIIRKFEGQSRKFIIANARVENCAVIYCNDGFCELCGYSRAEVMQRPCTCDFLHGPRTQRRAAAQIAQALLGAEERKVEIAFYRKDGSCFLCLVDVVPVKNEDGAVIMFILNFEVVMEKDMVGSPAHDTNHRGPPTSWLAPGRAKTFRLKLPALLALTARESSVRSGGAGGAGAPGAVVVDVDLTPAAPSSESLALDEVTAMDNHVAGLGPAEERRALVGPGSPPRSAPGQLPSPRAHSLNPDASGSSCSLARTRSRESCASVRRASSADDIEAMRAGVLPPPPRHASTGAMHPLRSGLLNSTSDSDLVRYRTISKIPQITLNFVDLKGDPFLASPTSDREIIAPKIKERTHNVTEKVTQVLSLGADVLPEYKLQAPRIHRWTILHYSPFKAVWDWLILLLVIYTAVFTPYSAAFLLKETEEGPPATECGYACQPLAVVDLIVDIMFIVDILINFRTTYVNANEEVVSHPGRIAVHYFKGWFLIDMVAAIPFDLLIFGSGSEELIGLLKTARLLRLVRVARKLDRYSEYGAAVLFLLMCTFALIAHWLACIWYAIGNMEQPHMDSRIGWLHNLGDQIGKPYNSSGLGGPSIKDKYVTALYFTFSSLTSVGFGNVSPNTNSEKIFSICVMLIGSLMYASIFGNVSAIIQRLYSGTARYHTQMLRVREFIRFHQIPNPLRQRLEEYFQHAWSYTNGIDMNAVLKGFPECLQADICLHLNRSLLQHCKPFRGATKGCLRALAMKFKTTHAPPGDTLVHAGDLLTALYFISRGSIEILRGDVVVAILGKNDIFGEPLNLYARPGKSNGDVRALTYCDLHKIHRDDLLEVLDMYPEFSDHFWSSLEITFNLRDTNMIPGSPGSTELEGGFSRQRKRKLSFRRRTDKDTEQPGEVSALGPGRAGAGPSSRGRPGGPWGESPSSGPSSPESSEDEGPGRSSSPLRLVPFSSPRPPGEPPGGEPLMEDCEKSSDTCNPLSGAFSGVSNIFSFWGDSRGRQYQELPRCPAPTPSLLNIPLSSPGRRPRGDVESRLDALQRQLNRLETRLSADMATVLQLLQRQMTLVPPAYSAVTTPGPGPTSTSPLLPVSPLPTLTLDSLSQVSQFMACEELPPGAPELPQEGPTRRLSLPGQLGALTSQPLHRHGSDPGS

Structure (SMILES): CNc1nc(Nc2ccc(-n3cnc(Cl)c3)c(OC)c2)nc2c1CC[C@H]2c1ccccc1
concentration at 3 h [1]: 1700 nM
Fu [2]: 0.1%
F [3]: 49%
Activity (Homo sapiens [4]): 25%
IC50 [5]: 690 nM
IC50 [6]: 200 nM
AUC(0-t) at 24 h [7]: 7.6 µM·h
logD [8]: 4.42
IC50 [9]: 2 nM
remaining at 10 min [10]: 96%
NOAEL [11]: 15 µM
Activity [12]: Toxic
bioavailability [13]: 64%
inhibition in vivo at 10 mg/kg [14]: 59%
bioavailability [15]: 44%
inhibition in vivo at 30 mg/kg [16]: 86%
concentration at 3 h [17]: 2100 nM
Activity (Homo sapiens [18]): 25%
IC50 [19]: 1400 nM
Activity (Rattus norvegicus): 25%
Activity [20]: Toxic

IC50 [9]: 120 nM
Structure (SMILES): CNc1nc(Nc2ccc(-n3cncn3)c(OC)c2)nc(-c2ccccc2)n1
Activity [21]: Non-Toxic
Activity (H4 [22]): Active
Activity (H4 [23]): Active

BPR [24]: 0.47
IC50 [9]: 31 nM
Structure (SMILES): CNc1nc(Cc2ccccc2)nc(Nc2ccc(-n3cnc(C)c3)c(OC)c2)n1
inhibition in vivo at 30 mg/kg [16]: 32%
